Some results are limits rather than exact numbers.

A short description of data set [1]: Cytotoxicity against human HL60 cells assessed as cell growth inhibition at 50 uM after 48 hrs by MTT assay. As to conditions: HL-60, 48 h, read-out: GI. Format: functional. In a few lines: (§1)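 HL-60 suspension cells, 1.5 × 10^4 per well, grown at 37 °C in 5% CO2 with 10% FCS. Treated 48 h with compound in DMSO (vehicle <0.2% v/v). MTT added 3 h before the end. Formazan dissolved in DMSO and read at 570 nm (reference 620 nm). % growth inhibition computed against untreated cells; IC50 taken from the concentration series.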
A general note: Tetrazolium dyes change colour on reduction, which living cells bring about.

Data set [2] in a line: Cytotoxicity against human HL60 cells assessed as cell growth inhibition at 30 uM after 48 hrs by MTT assay. The note with it: HL-60, 48 h, read-out: GI. Type of data set: functional. The method in brief:
as §1

Data set [3] in a line: Cytotoxicity against human MIAPaCa2 cells assessed as cell growth inhibition at 30 uM after 48 hrs by MTT assay. Type of data set: functional. The note with it: MIA PaCa-2, 48 h, read-out: GI. In a few lines: (§2)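 Adherent lines at 70–75% confluence, grown at 37 °C in 5% CO2 with 10% FCS. Exposed 48 h to compound in DMSO (vehicle <0.2% v/v). MTT dye added 3 h before termination; formazan dissolved in DMSO, OD 570 nm with 620 nm reference. Growth inhibition expressed as % of untreated; IC50 taken from the dose series.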

Data set [4] is described as follows: Cytotoxicity against human MIAPaCa2 cells assessed as cell growth inhibition at 50 uM after 48 hrs by MTT assay. Type of data set: functional. As to conditions: MIA PaCa-2, 48 h, read-out: GI. In a few lines:
as §2

Data set [5] can be described thus: Cytotoxicity against human PC3 cells assessed as cell growth inhibition at 30 uM after 48 hrs by MTT assay. Format: functional. The note with it: PC-3, 48 h, read-out: GI. The method in brief: as §2
The nature of data set [6]: Cytotoxicity against human PC3 cells assessed as cell growth inhibition at 50 uM after 48 hrs by MTT assay. Type of data set: functional. As to conditions: PC-3, 48 h, read-out: GI. The method in brief: as §2
Data set [7] can be described thus: Cytotoxicity against human HepG2 cells assessed as cell growth inhibition at 30 uM after 48 hrs by MTT assay. Format: functional. As to conditions: HepG2, 48 h, read-out: GI. In a few lines: as §2
Data set [8] is described as follows: Cytotoxicity against human HepG2 cells assessed as cell growth inhibition at 50 uM after 48 hrs by MTT assay. Format: functional. As to conditions: HepG2, 48 h, read-out: GI. In a few lines:
as §2

Data set [9] is described as follows: Cytotoxicity against human LS180 cells assessed as cell growth inhibition at 30 uM after 48 hrs by MTT assay. Format: functional. As to conditions: LS180, 48 h, read-out: GI. The method in brief: as §2
Data set [10] in a line: Cytotoxicity against human LS180 cells assessed as cell growth inhibition at 50 uM after 48 hrs by MTT assay. Format: functional. As to conditions: LS180, 48 h, read-out: GI. The method in brief:
as §2

A short description of data set [11]: Lipophilicity, log P of the compound. Format: physicochemical. As to conditions: octanol/water.
Data set [12] can be described thus: Aqueous solubility of the compound at pH 7. Format: physicochemical.
Data set [13] is described as follows: Cytotoxicity against human HepG2 cells assessed as cell growth inhibition after 48 hrs by MTT assay. Type of data set: functional, cell-based. As to conditions: HepG2, 48 h. In a few lines: as §2
The nature of data set [14]: Cytotoxicity against human LS180 cells assessed as cell growth inhibition after 48 hrs by MTT assay. Format: functional, cell-based. The note with it: LS180, 48 h. In a few lines: as §2

Turning to `C[C@H]1[C@@H](OCCOc2ccc(/C=C/C(=O)c3cccc(O)c3)cc2)O[C@@H]2O[C@@]3(C)CC[C@H]4[C@H](C)CC[C@@H]1[C@@]24OO3`, the inhibition of growth at 50 µM is 76.5% in data set [1]; 51.1% in [4]; 49.5% in data set [6]; 38.3% in data set [8]; 39.3% in data set [10]. Besides, the inhibition of growth at 30 µM in [2] was 77.7%; in [3], 44.1%; in [5], 47.6%; in data set [7], 33.6%; in data set [9], 31.1%. Also, the logP (as a rule, a log measure of how a compound divides between an organic and an aqueous phase) in data set [11] lay within 5.34 to 7.45. Besides, the solubility (as a rule, the concentration that dissolves in the medium under given conditions) in data set [12] is less than 10 µg/mL.
Consider `C[C@H]1[C@@H](OCCOc2ccc(C(=O)/C=C/c3c[nH]c4ccccc34)cc2)O[C@@H]2O[C@@]3(C)CC[C@H]4[C@H](C)CC[C@@H]1[C@@]24OO3`, for which the inhibition of growth at 50 µM in data set [1] came out at 91.8%; in [4], 49.4%; in data set [6], 39.6%; in data set [8], 25.9%; in [10], 44.1%. Besides, the inhibition of growth at 30 µM was found to be 89.1% in [2]; 49.1% in [3]; 38.6% in [5]; 21.2% in data set [7]; 41.9% in [9]. In [11], this molecule gave a logP of 5.34 to 7.45. In [12], the solubility is less than 10 µg/mL.
As for `COc1cccc2c1C(=O)c1c(O)c3c(c(O)c1C2=O)C[C@@](O)(C(=O)CO)C[C@@H]3O[C@H]1C[C@H](N)[C@H](O)[C@H](C)O1` [DOXORUBICIN], the IC50 (usually the concentration at which inhibition is half-maximal) in data set [13] was determined as 540 nM; in data set [14], 840 nM.
Regarding `C[C@H]1[C@@H](OCCOc2ccc(-c3cc(=O)c4ccc(OCCO[C@H]5O[C@H]6O[C@@]7(C)CC[C@H]8[C@H](C)CC[C@@H]([C@H]5C)[C@@]68OO7)cc4o3)cc2)O[C@H]2O[C@@]3(C)CC[C@H]4[C@H](C)CC[C@@H]1[C@@]24OO3`, the inhibition of growth at 50 µM in [1] is 73.8%; in data set [4] it was 41.8%; in data set [6], 41.3%; in data set [8], 37.7%; in data set [10], 39.7%. For the same molecule, the inhibition of growth at 30 µM in data set [2] was 71.8%; in data set [3] it was 32.7%; in data set [5] it was 40.6%; in data set [7], 30.1 to 87.4%; in data set [9], 30.5%. In [11], this molecule had a logP of 5.34 to 7.45. The molecule further gave a solubility in data set [12] of less than 10 µg/mL.

The values are drawn from ChEMBL document CHEMBL3865799, “Synthesis of a series of novel dihydroartemisinin monomers and dimers containing chalcone as a linker and their anticancer activity” (Eur J Med Chem, 2016).
